# Screening results deposited in PubChem by several laboratories.
# ZTA DNA inh – ZTA (EBV) inhibition in EBNA-1 counter-screen; 320,000 tested, 0.15% active; ZTA-DNA binding, fluorescence polarization; AID 2234; inhibition, % at 11 µM; P03206; in the data active means inhibition above about 33%
# CSN deneddyl inh – blocks human CSN-mediated cullin deneddylation | Purified CSN, SCF-Nedd8-OG deneddylation, fluorescence polarization | Q92905 | 360,000 tested, 0.38% active | inhibition, % at 12.5 µM | AID 651999;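 active means pattern-corrected inhibition above about 35%, with an unprinted fluorescence ratio check between 0.5 and 1.5, limit read from the data, passing the limit was not always enough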;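 further: 0% = enzyme with substrate and 100% = substrate without enzyme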
#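 test system = HEK293T-derived human Csn5 enzyme | amount = 0.24 nM Csn5 enzyme, final concentration | medium = Tris/NaCl/DTT buffer, pH 7.5 | schedule = 90 min reaction at room temperature | signal = FP | evaluation = inhibition of Csn5 cleavage, % | compound dosing = single dose of 12.5 µM compound with 0.25% DMSO | probe or stimulus = 10 nM SCFSkp2-Nedd8OG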
# HNF4A DNA FP – change in binding of human HNF4 alpha to DNA. 360,000 tested, 0.3% active. HNF4a-FITC DNA binding, fluorescence polarization, 1 h. P41235. AID 1224865. activity change, % at 10 µM; in the data active means activity change above about 30%, passing the limit was not always enough
# EBNA-1 inh – blocks EBNA-1 binding to DNA; EBNA-1 DNA binding, fluorescence polarization; inhibition, % at 14.8 µM; 300,000 tested, 0.34% active; AID 1950; in the data active means inhibition above about 28%
# LANA-H2A inh – blocks KSHV LANA binding to histone H2A/H2B; cell-free LANA-H2A/H2B peptide, fluorescence polarization; inhibition, % (concentration not given with the values); 320,000 tested, 0.6% active; in the data active means inhibition mostly above about 10%, no sharp cut-off; inactive means mostly below about 6.7%
# A1 inh – inhibitors of the anti-apoptotic protein A1, read as caspase activation; MEF A1-2A-BIM cells, Caspase-Glo 3/7 luminescence, 3 h; percent of clofoctol response, vehicle zero; caspase activation, % (concentration not given with the values); 330,000 tested, 0.066% active; AID 2462;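 active means over half of replicate activation scores above 10%, or exactly half above 10 with the replicate mean above 10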
# Active calls of the source: *; · = no result shown; + = active, no number. Most compounds without a hit are left out; they make up all but 1.5% or so of the library.
SMILES,ZTA DNA inh,CSN deneddyl inh,HNF4A DNA FP,EBNA-1 inh,LANA-H2A inh,A1 inh
Cc1ccc(C(=O)O)cc1-c1ccc(/C=C2\SC(=O)N(CC(=O)Nc3ccccc3)C2=O)o1,8,19,6,8,2,1
COc1ccccc1CNC(=O)CCC(=O)Nc1nnc(C)s1,-9,-2,1,-6,-33,0
O=C(N/N=C/c1ccco1)c1cc(=O)[nH]c2ccccc12,3,-8,3,-10,16*,-1
COCCNc1ncnc2c1cnn2-c1ccc(Cl)cc1,7,-6,1,0,20*,-1
COc1ccc([C@H]2CC(=O)C[C@@H](CCn3cc(-c4ccccn4)nn3)O2)cc1,·,2,-2,·,·,·
CCOC(=O)c1cc(C)sc1/N=C/C1C(=O)CC(C)(C)CC1=O,4,3,0,-8,5,0
CC(NC(=O)C(=O)NN=C1CCCCCCCCCCC1)c1ccccc1 (stereo not drawn),9,-3,6,-2,12*,0
Cc1cccc(Nc2nn3c(=O)c4ccccc4nc3s2)c1,-18,31,75*,4,6,-3
COc1cccc(C2/C(=C(\O)c3ccc4c(c3)OCCO4)C(=O)C(=O)N2Cc2cccnc2)c1 (stereo not drawn),-4,1,3,-2,0,1
CC(C)Cc1nnc(NC(=O)CCC(=O)N2CCN(Cc3ccc(Cl)cc3)CC2)s1,5,0,9,1,1,0
CN(C)CCCN(C(=O)C1COc2ccccc2O1)c1nc2cc3c(cc2s1)OCO3 (stereo not drawn),-2,3,7,-5,-1,0
C=C1/C=C(\C)[C@](C)(O)C[C@H](O)CC(=O)[C@H](O)[C@@H](O)[C@H](C)C[C@H](C)OC(=O)/C(C)=C/CC/C=C/[C@@H]2O[C@H]2C[C@H](C)C1,·,·,·,·,4,15*
O=C(OCCN1C(=O)c2cccc3c(N4CCOCC4)ccc(c23)C1=O)c1ccccc1Cl,-6,-13,17,-15,27*,0
N#Cc1ccccc1NC(=O)CSc1nnc(-c2ccncc2)o1,-13,1,0,-3,13*,0
O=S(=O)(NC1=NCCCCC1)c1ccc(Cl)cc1,-1,-6,1,-9,+,1
COc1cc(NC(C)CCCN)c2nc(C)ccc2c1Oc1ccc(F)cc1 (stereo not drawn),·,11,20,·,·,·
Cc1ccc(C(=O)CSc2nc3cc(S(=O)(=O)N4CCOCC4)ccc3o2)cc1,8,0,1,-7,0,0
COc1cc(-c2onc3ccc(Br)cc23)cc(OC)c1OC,-4,-6,43*,-4,3,0
Cc1ccc(-c2ccc(/C=C3\SC(N4CCOCC4)=NC3=O)o2)cc1,-10,12,51*,-10,-7,0
COc1c(C=O)cc2c3c1CCCN3CCC2,2,7,3,3,0,0
O=C(CSc1ncccc1C(=O)O)c1cccc(C(F)(F)F)c1,-2,-9,56*,5,-2,-2
COc1ccc(S(=O)(=O)N2CCC(C(=O)NCCc3ccccc3)CC2)cc1,-12,1,1,-15,4,-1
COCCCNC1=C(Cl)C(=O)c2ccccc2C1=O,4,7,1,-1,5,0
COCCCn1c(=NC(C)=O)c(C#N)cc2c(=O)n3cccc(C)c3nc21,-2,-4,-5,2,-6,-3
COc1ccccc1C(=O)C1Nc2ccccc2-c2nnc(SC)nc2O1 (stereo not drawn),-4,-3,-3,-12,21*,·
SMILES,ZTA DNA inh,CSN deneddyl inh,HNF4A DNA FP,EBNA-1 inh,LANA-H2A inh,A1 inh
COc1ccc(N=C2SC(C(=O)Nc3ccc4c(c3)OCO4)CC(=O)N2C)cc1 (stereo not drawn),-15,-4,-3,2,1,0
CC(=O)c1cc(C)ccc1OC(=O)c1ccncc1,3,-1,1,5,-2,0
Cc1cnc2nc(-c3ccccc3)ccc2c1,·,83*,4,·,·,·
O=C1/C(=C\c2ccco2)SC(=S)N1C1CCCCC1,-10,·,·,2,-9,0
O=C(CNC(=O)N1CC(=O)Nc2ccccc21)NCCc1ccc(Cl)cc1,3,3,-3,-6,17*,-1
Fc1cccc(Cc2c(-c3ccco3)nc3ccc(Br)cn23)c1,·,23,-6,·,·,·
Nc1c(C(=O)NCc2ccco2)c2nc3ccccc3nc2n1CCc1ccc(F)cc1,-2,43*,13,11,-5,0
COc1ccccc1CNC(=O)C(C)n1cccc1C(=O)c1ccccc1 (stereo not drawn),-6,-5,2,-14,-1,0
CN1C(=O)/C(=C/c2coc3ccc(O)cc3c2=O)SC1=S,-6,9,16,3,11,-5
Fc1ccc(-c2nnc(Cc3ccc(Cl)cc3)o2)cc1,1,-1,61*,11,1,0
Cc1c(NC(=O)CN2C(=O)c3cccc4cccc2c34)c(=O)n(-c2ccccc2)n1C,-14,-6,0,-6,18*,1
CC(=O)Nc1ccc2c(c1)-c1ccc(F)cc1C2,·,1,-1,·,·,·
CCOc1c(Br)cc(CNC2CCCCCCC2)cc1OC,1,-1,-1,-16,-5,0
COc1ccc(C2C(C(=O)c3ccco3)=C(O)C(=O)N2CC2CCCO2)cc1OC (stereo not drawn),-4,1,1,-5,19*,0
Cc1c(N(C)C(=O)c2ccco2)c(=O)n(-c2ccccc2)n1C,-3,-3,0,-2,-3,1
Cc1ccc(NC(=O)c2ccc([N+](=O)[O-])s2)cc1S(=O)(=O)N1CCOCC1,·,-5,4,·,3,0
O=C(COC(=O)c1ccc2c(c1)C(=O)N(c1cccc3ncccc13)C2=O)c1ccc(Cl)cc1,7,2,0,15,-4,0
CCN(CC(=O)Nc1c(F)cccc1F)C(=O)CCCc1nc2ccccc2c(=O)[nH]1,-13,-1,4,10,9.7*,1
COc1ccc2oc(C(=O)Nc3nc(C)cs3)c(C)c2c1,16,1,7,·,73*,-10
CCC(Oc1ccc(C)cc1)C(=O)Nc1ccccc1C(=O)N1CCOCC1 (stereo not drawn),11,2,2,6,3,2
COc1ccc(NC(=O)CCc2nnc3ccc(NCc4ccc5c(c4)OCO5)nn23)cc1,-14,36*,3,-12,2,0
CC1=C(C#N)C(=O)N(C2CCS(=O)(=O)C2)C(=O)/C1=C\c1ccco1 (stereo not drawn),79*,·,·,63*,14,-1
